This is an account of results in ChEMBL document CHEMBL1212873, “Inactivation of protein tyrosine phosphatases by oltipraz and other cancer chemopreventive 1,2-dithiole-3-thiones” (Bioorg Med Chem, 2010).

In experiment [1] the target is T1, Tyrosine-protein phosphatase non-receptor type 1 (Homo sapiens) (UniProt P18031).
T1 sequence (whole entry): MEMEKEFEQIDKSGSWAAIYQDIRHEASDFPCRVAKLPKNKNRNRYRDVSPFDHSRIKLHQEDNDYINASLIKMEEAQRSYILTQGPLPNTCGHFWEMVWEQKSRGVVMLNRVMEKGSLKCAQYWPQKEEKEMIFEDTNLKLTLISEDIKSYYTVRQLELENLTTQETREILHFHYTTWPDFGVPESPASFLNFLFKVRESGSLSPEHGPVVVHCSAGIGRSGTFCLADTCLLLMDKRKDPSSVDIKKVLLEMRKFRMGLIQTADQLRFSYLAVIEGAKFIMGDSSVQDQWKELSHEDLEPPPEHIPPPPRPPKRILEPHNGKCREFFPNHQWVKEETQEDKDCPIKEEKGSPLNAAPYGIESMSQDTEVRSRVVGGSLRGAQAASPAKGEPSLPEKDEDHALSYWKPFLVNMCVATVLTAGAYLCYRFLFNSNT
The settings on record: 2 to 50 uM.

Experiment [2] deals with T1, Tyrosine-protein phosphatase non-receptor type 1 (Homo sapiens). In words: Competitive inhibition of human PTP1B catalytic subunit assessed as enzyme inactivation at 25 uM after 15 mins by spectrophotometry. The method in brief:
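Thiol-free PTP1B (12.5 nM final) with compound at 25 µM and 20 mM pNPP in 50 mM Tris, 50 mM bis-Tris, 100 mM sodium acetate, 10 mM DETAPAC, 1% DMF, pH 7.2, 23 °C. Activity loss followed at 410 nm; apparent inactivation rate from first-order fit of progress curves; mean of three experiments.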

Experiment [3] concerns the target T2, Tyrosine-protein phosphatase non-receptor type 11 (Homo sapiens) (UniProt Q06124).
T2 sequence (whole entry): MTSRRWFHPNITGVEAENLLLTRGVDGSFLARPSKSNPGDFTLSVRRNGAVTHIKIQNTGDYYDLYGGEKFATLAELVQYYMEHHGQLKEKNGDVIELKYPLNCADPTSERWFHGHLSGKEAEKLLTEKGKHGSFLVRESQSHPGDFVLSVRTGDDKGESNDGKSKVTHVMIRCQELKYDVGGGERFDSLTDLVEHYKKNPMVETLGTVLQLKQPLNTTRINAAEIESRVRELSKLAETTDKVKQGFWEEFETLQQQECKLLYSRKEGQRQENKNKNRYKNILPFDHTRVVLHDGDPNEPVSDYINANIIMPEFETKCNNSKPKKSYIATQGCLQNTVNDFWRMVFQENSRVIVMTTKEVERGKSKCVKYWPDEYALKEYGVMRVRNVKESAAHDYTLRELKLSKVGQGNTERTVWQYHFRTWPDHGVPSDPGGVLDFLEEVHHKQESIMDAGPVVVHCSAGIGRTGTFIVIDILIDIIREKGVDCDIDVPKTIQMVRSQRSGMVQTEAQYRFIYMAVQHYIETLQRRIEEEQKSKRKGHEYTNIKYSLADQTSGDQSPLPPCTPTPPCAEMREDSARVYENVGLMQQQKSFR
The settings on record: 10 to 50 uM.

For experiment [4], the target named is T1, Tyrosine-protein phosphatase non-receptor type 1 (Homo sapiens). As to conditions: 50 uM.
Experiment [5] has the same target. As to conditions: 2 to 50 uM. This is another data set of the same source.
The target in experiment [6] is T2, Tyrosine-protein phosphatase non-receptor type 11 (Homo sapiens). As to conditions: 10 to 50 uM. The source holds these as a separate data set.
Experiment [7] has as its target T1, Tyrosine-protein phosphatase non-receptor type 1 (Homo sapiens). The settings on record: 2 to 50 uM. This is another data set of the same source.
Experiment [8] has the same target. As to conditions: 50 uM. The source holds these as a separate data set.
Experiment [9] shares this target. As to conditions: 50 uM. This is another data set of the same source.
Experiment [10] shares this target. The settings on record: 50 uM. This is another data set of the same source.
Experiment [11] shares this target. The settings on record: 2 to 50 uM. The source holds these as a separate data set.
Experiment [12] has the same target. The settings on record: 2 to 50 uM. This is another data set of the same source.
The target of experiment [13] is T2, Tyrosine-protein phosphatase non-receptor type 11 (Homo sapiens). The settings on record: 10 to 50 uM. This is another data set of the same source.
Experiment [14] shares this target. In words: Irreversible inhibition of SHP2 at 10 to 50 uM in presence of 100 mM dithiothreitol.

As usually defined, the inhibition is the share of the control response that was lost under treatment.

The source made the active and inactive calls. The rule behind the calls is not given here.

With `Cc1c(-c2cnccn2)ssc1=S`, the inhibition result in [1], in experiment [2], in experiment [5], in [6], in experiment [7] and in [11] was “Active” throughout. The inhibition entry in [3], in experiment [10] and in [13] was “inactive” throughout. For the same compound, the inhibition in experiment [4] is 70%; in experiment [8], greater than 97%; in experiment [9], 50%; in [12] it was “tde”.

For `S=c1ccss1`, the inhibition result in experiment [2] is “Active”. The inhibition entry in experiment [14] is “inactive”.

`COc1ccc(-c2cc(=S)ss2)cc1`: in [2], the inhibition entry was “Active”.
